# Measurements reported in ChEMBL document CHEMBL1153083, “Antiprotozoal, anticancer and antimicrobial activities of dihydroartemisinin acetal dimers and monomers” (Bioorg Med Chem, 2009).
# pIC50: −log10 of the molar value. Active and inactive are the calls of the source. The calls are words filed in the database; no cut-off is given here.
# Experiments:
# [1] = Toxicity against african green monkey Vero cells after 48 hrs by neutral red assay; type: cell-based; conditions: chlorocebus sabaeus, Vero cells; read-out: TC50
# Method in brief: (§1)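 Cells seeded at 25,000 per well and incubated 24 h, then exposed to samples for 48 h. Viable cells were counted by neutral red, with DMSO as vehicle control. IC50 or TC50 values were derived from logarithmic plots of growth inhibition versus concentration.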
# [2] = Toxicity against pig LLC-PK11 cells after 48 hrs by neutral red assay; type: cell-based, Sus scrofa; method in brief: as §1
# [3] = system: SK-MEL; assay: Cytotoxicity against human SK-MEL cells after 48 hrs by neutral red assay; type: functional, cell-based; method in brief: as §1
# [4] = system: Candida albicans; assay: Antifungal activity against Candida albicans ATCC 90028 by modified CLSI/NCCLS method; type: functional, organism-based; conditions: for pIC50: Candida albicans, ATCC 90028, read-out: IC50
# [5] = system: Staphylococcus aureus; assay: Antibacterial activity against methicillin-resistant Staphylococcus aureus ATCC 43300 by modified CLSI/NCCLS method; type: functional, organism-based
# [6] = system: Plasmodium falciparum; assay: Antiplasmodial activity against Plasmodium falciparum D6 infected in RBCs by parasitic LDH release assay; type: functional, organism-based
# Method in brief: (§2)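 Infected erythrocytes at 2% parasitemia and 2% hematocrit, in RPMI 1640 with 10% human serum and amikacin 60 μg/mL, were exposed to serial dilutions under N2/O2/CO2 (90:5:5) at 37°C for 72 h. LDH was read with Malstat reagent (30 min), then NBT/PES in the dark (60 min), stopped with 5% acetic acid, at 650 nm. IC50 came from percent growth dose-response curves.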
# [7] = system: Leishmania donovani; assay: Antileishmanial activity against Leishmania donovani promastigotes after 48 hrs by alamar blue assay; type: functional, organism-based; conditions: for pIC50: read-out: IC50
# [8] = system: Cryptococcus neoformans; assay: Antifungal activity against Cryptococcus neoformans ATCC 90113 by modified CLSI/NCCLS method; type: functional, organism-based
# [9] = system: Plasmodium falciparum; assay: Antiplasmodial activity against Plasmodium falciparum W2 infected in RBCs by parasitic LDH release assay; type: functional, organism-based; method in brief: as §2
# [10] = Toxicity against african green monkey Vero cells; type: cell-based; conditions: chlorocebus sabaeus; method in brief: as §1
# [11] = system: Mycobacterium intracellulare; assay: Antibacterial activity against Mycobacterium intracellular ATCC 23068 by Franzblau method; type: functional, organism-based; conditions: for pIC50: Mycobacterium intracellulare, ATCC 23068, read-out: IC50
# [12] = Selectivity index, ratio of TC50 for african green monkey (Cercopithecus aethiops) Vero cells to IC50 for Plasmodium falciparum D6; type: toxicity, cell-based
# [13] = system: Nakaseomyces glabratus; assay: Antifungal activity against Candida glabrata ATCC 90030 by modified CLSI/NCCLS method; type: functional, organism-based
# [14] = system: Aspergillus fumigatus; assay: Antifungal activity against Aspergillus fumigatus ATCC 90906 by modified CLSI/NCCLS method; type: functional, organism-based
# [15] = Selectivity index, ratio of TC50 for african green monkey (Cercopithecus aethiops) Vero cells to IC50 for Plasmodium falciparum W2; type: toxicity, cell-based
# [16] = system: Pichia kudriavzevii; assay: Antifungal activity against Candida krusei ATCC 6258 by modified CLSI/NCCLS method; type: functional, organism-based; conditions: Pichia kudriavzevii, ATCC 6258; read-out: IC50
# [17] = system: Pseudomonas aeruginosa; assay: Antibacterial activity against Pseudomonas aeruginosa ATCC 27853 by modified CLSI/NCCLS method; type: functional, organism-based
# [18] = system: BT-549; assay: Cytotoxicity against human BT549 cells after 48 hrs by neutral red assay; type: functional, cell-based; conditions: Homo sapiens, BT-549, 48 h; read-out: IC50; method in brief: as §1
# [19] = system: Escherichia coli; assay: Antibacterial activity against Escherichia coli ATCC 35218 by modified CLSI/NCCLS method; type: functional, organism-based
# [20] = system: KB; assay: Cytotoxicity against human KB cells after 48 hrs by neutral red assay; type: functional, cell-based; conditions: Homo sapiens, KB, 48 h; read-out: IC50; method in brief: as §1
# [21] = system: SK-OV-3; assay: Cytotoxicity against human SKOV3 cells after 48 hrs by neutral red assay; type: functional, cell-based; conditions: sk-ov-3; method in brief: as §1
SMILES,IC50 [4],IC50 [5],pIC50 [6],IC90 [7],"pIC50 ([7]; Leishmania donovani, 48 h)",pIC50 [8],pIC50 [9],CC50 [10] [nM],selectivity ratio [12],IC50 [13],IC50 [14],selectivity ratio [15],pIC50 [16],IC50 [11],other results
CC(=O)O[C@H]1C(=O)[C@@]2(C)[C@H]([C@H](OC(=O)c3ccccc3)[C@]3(O)C[C@H](OC(=O)[C@H](O)[C@@H](NC(=O)c4ccccc4)c4ccccc4)C(C)=C1C3(C)C)[C@]1(OC(C)=O)CO[C@@H]1C[C@@H]2O [PACLITAXEL],–,–,–,–,–,–,–,–,–,–,–,–,–,–,"CC50 at 48 h [1]: 530 nM; CC50 at 48 h ([2]; LLC-PK11 cells, read-out: TC50): 4390 nM; pIC50 ([3]; Homo sapiens, SK-MEL, 48 h, read-out: IC50): 5.39"
CC1=CO[C@@H]2O[C@]3(C)CC[C@H]4[C@H](C)CC[C@@H]1[C@@]24OO3 [ANHYDRODIHYDROARTEMISININ],Not Active,Not Active,7.80,inactive,4.52,6.52,7.59,> 1790,> 113,Not Active,Not Active,> 70,4.25,–,pIC50 [11]: 4.25
C[C@H]1[C@@H](OC/C=C\CO[C@H]2O[C@@H]3O[C@@]4(C)CC[C@H]5[C@H](C)CC[C@@H]([C@H]2C)[C@@]35OO4)O[C@@H]2O[C@@]3(C)CC[C@H]4[C@H](C)CC[C@@H]1[C@@]24OO3,Not Active,Not Active,8.20,inactive,–,4.62,8.21,–,113,–,Not Active,116,–,Not Active,"IC50 [17]: Not Active; CC50 at 48 h [1]: 180 nM; IC50 [7]: Not Active; pIC50 [18]: 5.82; TC50 ([2]; llc-pk11, 48 h): Non-toxic; IC50 [19]: Not Active; pIC50 [20]: 6.49; IC50 ([3]; sk-mel): Not Active; IC50 [21]: Not Active"
N=C(N)c1ccc(OCCCCCOc2ccc(C(=N)N)cc2)cc1 [PENTAMIDINE],–,–,–,–,5.55,–,–,–,–,–,–,–,–,–,"IC90 ([7]; Leishmania donovani, 48 h): 6400 nM"
O=C(O)c1cn(C2CC2)c2cc(N3CCNCC3)c(F)cc2c1=O [CIPROFLOXACIN],–,–,–,–,–,–,–,–,–,–,–,–,–,–,pIC50 [11]: 5.90
C[C@H]1[C@@H](O)O[C@@H]2O[C@@]3(C)CC[C@H]4[C@H](C)CC[C@@H]1[C@@]24OO3 [ARTENIMOL],–,Not Active,7.83,inactive,4.06,6.55,7.85,1410,95,Not Active,Not Active,100,4.55,Not Active,pIC50 [4]: 6.06
C[C@@H]1[C@H](O)[C@@H](C)/C=C/C=C/C=C/C=C/C=C/C=C/C=C/[C@H](O[C@@H]2O[C@H](C)[C@@H](O)[C@H](N)[C@@H]2O)C[C@@H]2O[C@](O)(C[C@@H](O)C[C@@H](O)[C@H](O)CC[C@@H](O)C[C@@H](O)CC(=O)O[C@H]1C)C[C@H](O)[C@H]2C(=O)O [AMPHOTERICIN B],–,–,–,–,–,6.11,–,–,–,–,–,–,6.07,–,"pIC50 [4]: 6.43; IC90 ([7]; Leishmania donovani, 48 h): 400 nM; pIC50 ([13]; Nakaseomyces glabratus, ATCC 90030, read-out: IC50): 6.34; pIC50 ([14]; Aspergillus fumigatus, ATCC 90906, read-out: IC50): 5.95"
CCN(CC)CCCC(C)Nc1ccnc2cc(Cl)ccc12 (centres undefined) [CHLOROQUINE],–,–,–,–,–,–,–,> 14900,–,–,–,–,–,–,–
C[C@@H]1CC[C@H]2[C@@H](C)C(=O)O[C@@H]3O[C@@]4(C)CC[C@@H]1[C@]32OO4 [ARTEMISININ],Not Active,Not Active,7.48,inactive,4.39,6.60,7.37,> 1680,> 51,Not Active,Not Active,> 40,4.85,Not Active,–
